Test results as given in ChEMBL document CHEMBL3352055, “Synthesis and structure-activity relationship studies of small molecule disruptors of EWS-FLI1 interactions in Ewing's sarcoma” (J Med Chem, 2014).
Activity calls are given as the source filed them. The rule behind the calls is not given here.

Legend:
[1] = Growth inhibition of human TC71 cells harboring EWS-FLI1 fusion protein after 3 days by WST1 assay; format: functional; details: TC-71, 72 h
How it was run: (§1)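 Cells plated at 5000–15000 per well in colorless medium. TC32 and TC71 grown in RPMI with 10% FBS and 1% HEPES; PANC1 in DMEM with 10% FBS. Compounds or DMSO vehicle added the day after plating. Viable cells measured by MTT or WST-1 after 3 days. GI50 from nonlinear regression.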

[2] = Growth inhibition of human TC32 cells harboring EWS-FLI1 fusion protein after 3 days by WST1 assay; format: functional; details: TC-32, 72 h; how it was run: as §1
[3] = Growth inhibition of human PANC1 cells after 3 days by WST1 assay; format: cell-based, PANC-1; how it was run: as §1
[4] = biological target: Friend leukemia integration 1 transcription factor (Proto-oncogene Fli-1)/RNA-binding protein EWS (Homo sapiens) (UniProt Q01844+Q01543); assay: (§2) Inhibition of transcriptional activity of full-length EWS-FLI1 (unknown origin) expressed in COS7 cells by NR0B1-luciferase reporter gene assay; format: cell-based; details: COS-7
How it was run: (§3)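 COS7 cells transiently co-transfected with an NR0B1 luciferase reporter carrying EWS-FLI1 binding sites plus full-length EWS-FLI1 or empty pCI-neo vector. Treated 1.5 h after transfection with 0.05–15 μM compound or DMSO. Luciferase read 20 h later, quadruplicate wells, mean ± SD. IC50 from sigmoidal dose–response fit.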

[5] = biological target: T1, Friend leukemia integration 1 transcription factor (Proto-oncogene Fli-1)/RNA-binding protein EWS (Homo sapiens, UniProt Q01543+Q01844); assay: as §2; format: cell-based, COS-7; how it was run: as §3
T1 sequence (Q01844 whole entry): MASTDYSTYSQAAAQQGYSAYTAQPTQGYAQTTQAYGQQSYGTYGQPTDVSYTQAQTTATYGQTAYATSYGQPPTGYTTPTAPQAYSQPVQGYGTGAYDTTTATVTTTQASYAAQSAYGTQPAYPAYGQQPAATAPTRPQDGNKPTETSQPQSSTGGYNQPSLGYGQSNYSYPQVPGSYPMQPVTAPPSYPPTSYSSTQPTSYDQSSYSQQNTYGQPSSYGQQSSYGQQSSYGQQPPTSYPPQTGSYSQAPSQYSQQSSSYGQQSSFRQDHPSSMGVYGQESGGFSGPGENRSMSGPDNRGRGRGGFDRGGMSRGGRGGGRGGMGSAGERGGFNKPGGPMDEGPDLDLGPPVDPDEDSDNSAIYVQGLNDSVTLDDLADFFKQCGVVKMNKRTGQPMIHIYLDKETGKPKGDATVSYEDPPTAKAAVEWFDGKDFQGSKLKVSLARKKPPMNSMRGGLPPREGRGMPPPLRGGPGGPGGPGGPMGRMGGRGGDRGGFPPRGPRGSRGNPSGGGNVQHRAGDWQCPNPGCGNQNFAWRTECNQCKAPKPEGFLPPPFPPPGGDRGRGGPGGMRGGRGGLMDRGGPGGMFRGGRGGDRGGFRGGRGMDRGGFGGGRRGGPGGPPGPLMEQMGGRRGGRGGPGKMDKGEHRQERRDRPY
T1 sequence (Q01543 whole entry): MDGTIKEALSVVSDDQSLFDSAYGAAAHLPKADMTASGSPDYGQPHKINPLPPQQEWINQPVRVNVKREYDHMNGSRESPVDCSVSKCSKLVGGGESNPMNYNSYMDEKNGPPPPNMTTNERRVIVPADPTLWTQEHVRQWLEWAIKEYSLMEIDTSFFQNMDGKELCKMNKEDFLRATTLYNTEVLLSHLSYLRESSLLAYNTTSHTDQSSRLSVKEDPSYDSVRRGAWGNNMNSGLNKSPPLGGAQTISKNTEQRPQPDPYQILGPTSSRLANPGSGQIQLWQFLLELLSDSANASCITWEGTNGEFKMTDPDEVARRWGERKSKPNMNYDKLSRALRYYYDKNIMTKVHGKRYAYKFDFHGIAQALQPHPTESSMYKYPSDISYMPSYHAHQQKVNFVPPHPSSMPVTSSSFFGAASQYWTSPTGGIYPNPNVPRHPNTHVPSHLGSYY

[6] = biological target: T1, Friend leukemia integration 1 transcription factor (Proto-oncogene Fli-1)/RNA-binding protein EWS; assay: Binding affinity to purified recombinant EWS-FLI1 (unknown origin) after 1 hr by colorimetric phosphatase assay; format: protein assay
How it was run: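 His-tagged EWS-FLI1 expressed in BL21 (1 mM IPTG, 2 h at 27 °C) and purified from inclusion bodies by Ni column with on-column refolding. Plates coated overnight with 20 nM protein and blocked with 4% BSA for 1 h at RT. Biotin conjugate (1–100 μM) incubated 1 h, then HRP-streptavidin 1:5000 for 1 h at RT. Phosphatase substrate read at 405 nm. BSA-coated wells used as control. Kd taken from the saturation curve.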

[7] = Cytotoxicity against african green monkey COS7 cells after 48 hrs by WST1 assay; format: cell-based; details: chlorocebus aethiops, cos-7, 48 h
How it was run: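 COS7 cells (monkey kidney, lacking EWS-FLI1) grown in DMEM with 10% FBS. Compound exposure for 48 h, with viability read by WST proliferation assay.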

Row | SMILES | GI50 [1] [µM] | GI50 [2] [µM] | GI50 at 72 h [3] [µM] | inhibition activity (qualitative call) [4] | IC50 [5] [µM] | Kd [6] [µM] | Activity [7]
1 | COc1cc(OC)cc(C(=O)CC2(O)C(=O)Nc3c(Cl)ccc(Cl)c32)c1 (stereo not given) | > 10 | 9 | > 10 |  |  |  | 
2 | O=C(CC1(O)C(=O)Nc2c(Cl)ccc(Cl)c21)c1ccc(Oc2ccccc2)cc1 (stereo not given) | > 10 | > 10 | > 10 |  |  |  | 
3 | COc1cccc(C(=O)CC2(O)C(=O)Nc3c(Cl)ccc(Cl)c32)c1 (stereo not given) | > 10 | > 10 | > 10 |  |  |  | 
4 | COc1ccc(C(=O)CC2(O)C(=O)Nc3cccc(Cl)c32)cc1 (stereo not given) | > 10 | > 10 | > 10 |  |  |  | 
5 | COc1ccccc1C(=O)CC1(O)C(=O)Nc2c(Cl)ccc(Cl)c21 (stereo not given) | > 10 | > 10 | > 10 | inactive |  |  | 
6 | COc1ccc(C(=O)CC2(O)C(=O)Nc3ccc(Cl)cc32)cc1 (stereo not given) | > 10 | > 10 | > 10 |  |  |  | 
7 | COc1ccc(C(=O)CC2(O)C(=O)Nc3c(OC)ccc(OC)c32)cc1 (stereo not given) | 0.94 | 1 | > 10 |  | 0.77 |  | 
8 | COc1ccc(C(=O)CC2(O)C(=O)Nc3c(Cl)ccc(Cl)c32)c(OC)c1OC (stereo not given) | 4.4 | 2.7 | > 10 |  |  |  | 
9 | COc1ccc(C(=O)CC2(OC)C(=O)N(C)c3c(Cl)ccc(Cl)c32)cc1 (stereo not given) | > 10 | > 10 | > 10 | Active |  |  | 
10 | CN(C(=O)CCCCCNC(=O)CCCC[C@H]1SCC2NC(=O)NC21)c1ccc(C(=O)CC2(O)C(=O)Nc3c(Cl)ccc(Cl)c32)cc1 (stereo not given in full) |  |  |  |  |  | 4.8 | 
11 | O=C(CC1(O)C(=O)Nc2c(Cl)ccc(Cl)c21)c1ccc(C(F)(F)F)cc1 (stereo not given) | 6.9 | 2.9 | 11 |  |  |  | 
12 | COc1ccc(C(=O)CC2(O)C(=O)Nc3ccccc32)cc1 (stereo not given) | > 10 | > 10 | > 10 |  |  |  | 
13 | COc1ccc(C(=O)CC2(O)C(=O)N(C)c3c(Cl)ccc(Cl)c32)cc1 (stereo not given) | > 10 | 2.2 | > 10 | Active |  |  | 
14 | COc1ccc(C(=O)CC2(O)C(=O)Nc3c(Cl)ccc(Cl)c32)c(OC)c1 (stereo not given) | 2.8 | 2.6 | > 10 | Active |  |  | 
15 | COc1ccc(C(=O)CC2(O)C(=O)Nc3c(C)ccc(C)c32)cc1 (stereo not given) | > 10 | > 10 | > 10 |  |  |  | 
16 | Cc1ccc(C(=O)CC2(O)C(=O)Nc3c(Cl)ccc(Cl)c32)cc1 (stereo not given) | > 10 | > 10 | > 10 |  |  |  | 
17 | CC(C)Oc1ccc(C(=O)CC2(O)C(=O)Nc3c(Cl)ccc(Cl)c32)cc1 (stereo not given) | > 10 | > 10 | > 10 |  |  |  | 

Row | SMILES | GI50 [1] [µM] | GI50 [2] [µM] | GI50 at 72 h [3] [µM] | inhibition activity (qualitative call) [4] | IC50 [5] [µM] | Kd [6] [µM] | Activity [7]
18 | CCOc1ccc(C(=O)CC2(O)C(=O)Nc3c(Cl)ccc(Cl)c32)cc1 (stereo not given) | 3.57 | 2.7 | > 10 | Active |  |  | 
19 | N#Cc1ccc(C(=O)CC2(O)C(=O)Nc3c(Cl)ccc(Cl)c32)cc1 (stereo not given) | > 10 | > 10 | > 10 |  |  |  | 
20 | COc1ccc(C(=O)CC2(OC)C(=O)Nc3c(Cl)ccc(Cl)c32)cc1 (stereo not given) | > 10 | > 10 | > 10 | inactive |  |  | 
21 | O=C(CC1(O)C(=O)Nc2c(Cl)ccc(Cl)c21)c1ccc(F)cc1 (stereo not given) | > 10 | > 10 | > 10 |  |  |  | 
22 | CNc1ccc(C(=O)CC2(O)C(=O)Nc3c(Cl)ccc(Cl)c32)cc1 (stereo not given) | 0.39 | 0.34 | > 10 |  | 0.18 |  | 
23 | COc1ccc(C(=O)CC2(O)C(=O)Nc3cc(Cl)c(Cl)cc32)cc1 (stereo not given) | > 10 | > 10 | > 10 |  |  |  | 
24 | CN(C)c1ccc(C(=O)CC2(O)C(=O)Nc3c(Cl)ccc(Cl)c32)cc1 (stereo not given) | 0.4 | 0.26 | > 10 |  | 0.15 |  | 
25 | COc1cccc(C(=O)CC2(O)C(=O)Nc3c(Cl)ccc(Cl)c32)c1OC (stereo not given) | > 10 | > 10 | > 10 |  |  |  | 
26 | COc1ccc(C(=O)CC2(O)C(=O)N(c3ccccc3)c3c(Cl)ccc(Cl)c32)cc1 (stereo not given) | > 10 | > 10 | > 10 |  |  |  | 
27 | Nc1ccc(C(=O)CC2(O)C(=O)Nc3c(Cl)ccc(Cl)c32)cc1 (stereo not given) | > 10 | > 10 | > 10 |  |  |  | 
28 | COc1ccc(C(=O)CC2(O)C(=O)Nc3c(Cl)ccc(Cl)c32)cc1 (stereo not given) | 0.92 | 0.94 | > 10 | Dose-dependent effect | 0.35 |  | Non-toxic
29 | O=C(CC1(O)C(=O)Nc2c(Cl)ccc(Cl)c21)c1ccccc1 (stereo not given) | > 10 | > 10 | > 10 |  |  |  | 
30 | CSc1ccc(C(=O)CC2(O)C(=O)Nc3c(Cl)ccc(Cl)c32)cc1 (stereo not given) | 0.91 | 0.98 | > 10 |  | 0.33 |  | 
31 | O=C(CC1(O)C(=O)Nc2c(Cl)ccc(Cl)c21)c1ccc(I)cc1 (stereo not given) | > 10 | > 10 | > 10 |  |  |  | 
32 | COc1ccc(C(=O)CC2(O)C(=O)Nc3c(Cl)cccc32)cc1 (stereo not given) | > 10 | > 10 | > 10 |  |  |  | 
33 | COc1ccc(C(=O)CC2(O)C(=O)Nc3c(F)ccc(F)c32)cc1 (stereo not given) | > 10 | > 10 | > 10 |  |  |  | 
